How the values were obtained:
Assay type in all cases: functional, Erythrocyte
[1] = Antiinflammatory activity assessed as prevention of hypotonicity-induced lysis of human RBC at 10 ug/ml
Outline: (§1)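 Human blood spun at 1500 rpm; packed cells washed in isotonic NaCl (0.85%, pH 7.2) and resuspended 10% v/v. Mixture: compound, 1 ml phosphate buffer (0.15 M, pH 7.4), 2 ml hypotonic NaCl (0.36%), 0.5 ml cell suspension; control used distilled water instead of hypotonic saline. Incubated 37 °C, 30 min, centrifuged; supernatant hemoglobin read at 500 nm.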

[2] = Antiinflammatory activity assessed as prevention of hypotonicity-induced lysis of human RBC at 100 ug/ml; outline: as §1
[3] = Antiinflammatory activity assessed as prevention of hypotonicity-induced lysis of human RBC at 50 ug/ml; outline: as §1
[4] = Antiinflammatory activity assessed as prevention of hypotonicity-induced lysis of human RBC at 200 ug/ml; outline: as §1

Compound | Activity [1] | Activity [2] | Activity [3] | Activity [4]
Cc1cc2c(cc1C)COc1ccccc1C(=O)N(c1ccccc1)CCNC(=O)COc1ccccc1OCC(=O)NCCN(c1ccccc1)C(=O)c1ccccc1OC2 | 38.84% | 45.25% | 41.72% | 47.97%
Cc1cc2c(cc1C)COc1ccccc1C(=O)Nc1ccccc1SCc1ccc(cc1)-c1cccc(c1)-c1ccc(cc1)CSc1ccccc1NC(=O)c1ccccc1OC2 | 48.27% | 51.42% | 49.37% | 54.14%
Cc1cc2c(cc1C)COc1ccccc1C(=O)Nc1ccccc1SCCOc1ccc(cc1)NC(=O)c1ccccc1OC2 | 44.28% | 50.25% | 45.63% | 51.27%
Cc1cc2c(cc1C)COc1ccccc1C(=O)Nc1ccccc1SCc1ccc(cc1)-c1ccc(cc1)CSc1ccccc1NC(=O)c1ccccc1OC2 | 65.17% | 89.67% | 82.43% | 91%
Cc1cc2c(cc1C)COc1ccccc1C(=O)Nc1ccccc1SCc1ccc(cc1)NC(=O)c1ccccc1OC2 | 50.31% | 56.04% | 52.27% | 60.86%
O=C1CSc2ccccc2NC(=O)c2ccccc2OCc2ccccc2COc2ccccc2C(=O)Nc2ccccc2SCC(=O)Nc2ccccc2N1 | 40.53% | 48.72% | 42.6% | 49.65%
C[C@]12C=CC(=O)C=C1CC[C@@H]1[C@@H]2[C@@H](O)C[C@@]2(C)[C@H]1CC[C@]2(O)C(=O)CO [PREDNISOLONE] | – | 86.37% | 59.34% | –

Reference: ChEMBL document CHEMBL1145301, “Synthesis and study of anti-inflammatory activity of some novel cyclophane amides” (2006)
